Holding throughout (type): functional
The species named for assay [1] is Cavia porcellus. Kind of assay: Effect on guinea pig T cell proliferation was tested by measuring the incorporation of [3H]-thymidine uptake at the concentration of 0 uM. The method in brief: (§1)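 Strain 2 female guinea pigs were immunized with 100 μg OVA in CFA split over the footpads. At day 14 they received mineral oil ip, and the exudate was collected 4 days later. T cells were enriched on nylon wool. 2×10^5 cells per well were cultured with 10% irradiated (2100 rads) exudate cells, OVA (10 μg/mL) and compound, for 72 h at 37 °C in 5% CO2. [3H]thymidine (1 μCi) was added 18-24 h before harvest. Triplicate wells; mean Δcpm ± SD.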

The species named for assay [2] is Cavia porcellus. The assay can be described thus: Inhibitory activity against [3H]thymidine uptake by cinnamyl 1-thioglycosides in guinea pig T cell proliferation. The procedure, abridged: as §1
For assay [3], the species on record is Cavia porcellus. Kind of assay: Effect on guinea pig T cell proliferation was tested by measuring the incorporation of [3H]thymidine uptake at the concentration of 500 uM. The procedure, abridged: as §1
The species named for assay [4] is Cavia porcellus. The assay can be described thus: Effect on guinea pig T cell proliferation was tested by measuring the incorporation of [3H]thymidine uptake at the concentration of 10 uM. The method in brief:
as §1

Assay [5] is filed under the species Cavia porcellus. Kind of assay: Effect on guinea pig T cell proliferation was tested by measuring the incorporation of [3H]thymidine uptake at the concentration of 250 uM. The procedure, abridged: as §1
The species entered for assay [6] is Cavia porcellus. The assay can be described thus: Effect on guinea pig T cell proliferation was tested by measuring the incorporation of [3H]thymidine uptake at the concentration of 750 uM. The procedure, abridged:
as §1

The species named for assay [7] is Cavia porcellus. Kind of assay: Effect on guinea pig T cell proliferation was tested by measuring the incorporation of [3H]-thymidine uptake at the concentration of 100 uM. The method in brief: as §1
The species named for assay [8] is Cavia porcellus. The assay can be described thus: Effect on guinea pig T cell proliferation was tested by measuring the incorporation of [3H]thymidine uptake at the concentration of 1000 uM. The method in brief: as §1

The structures appear in SMILES notation.

In the case of `CC1OC(SC/C=C/c2ccccc2)C(O)C(O)C1O` (stereo in doubt; 6), the Activity is 93.5 Δcpm x10e-3 in the assay listed under Cavia porcellus [1]; 36.4 Δcpm x10e-3 in the assay filed under Cavia porcellus [3]; 115 Δcpm x10e-3 in the assay filed under Cavia porcellus [4]; 59.7 Δcpm x10e-3 in the assay filed under Cavia porcellus [5]; 12.8 Δcpm x 10^-3 in the assay listed under Cavia porcellus [6]; 101 Δcpm x10e-3 in the assay filed under Cavia porcellus [7]. In the assay listed under Cavia porcellus [8], the Activity is 5.97 Δcpm x10e-3. In the assay filed under Cavia porcellus [2] (t-cell), this compound came in with an IC50 of 750 µM.
`OCC1OC(SC/C=C/c2ccccc2)C(O)C(O)C1O` (stereo in doubt; 3): the Activity is 80.3 Δcpm x10e-3 in the assay filed under Cavia porcellus [1]; 62.7 Δcpm x10e-3 in the assay listed under Cavia porcellus [3]; 75.3 Δcpm x10e-3 in the assay filed under Cavia porcellus [4]; 67.8 Δcpm x10e-3 in the assay filed under Cavia porcellus [5]; 38.4 Δcpm x 10^-3 in the assay filed under Cavia porcellus [6]; 66.7 Δcpm x10e-3 in the assay listed under Cavia porcellus [7]. Further, the Activity in the assay listed under Cavia porcellus [8] was 42 Δcpm x10e-3. In the assay listed under Cavia porcellus [2] (Cavia porcellus, T-cell, 72 h), this compound had an IC50 of 871 µM.
On to `O=C(CCCCC1CCSS1)NCC1OC(SC/C=C/c2ccccc2)C(O)C(O)C1O` (configuration not stated), for which the Activity in the assay filed under Cavia porcellus [1] is 93.2 Δcpm x10e-3; in the assay filed under Cavia porcellus [3] it was 0 Δcpm x10e-3; in the assay listed under Cavia porcellus [4], 75.2 Δcpm x10e-3; in the assay filed under Cavia porcellus [5], 0 Δcpm x10e-3; in the assay listed under Cavia porcellus [6], 0 Δcpm x 10^-3; in the assay filed under Cavia porcellus [7], 2.97 Δcpm x10e-3. The Activity in the assay listed under Cavia porcellus [8] is 0.08 Δcpm x10e-3.
Turning to `OCC1OC(OCC2OC(SCC=Cc3ccccc3)C(O)C(O)C2O)C(O)C(O)C1O` (configuration not stated), the Activity in the assay listed under Cavia porcellus [1] is 86.9 Δcpm x10e-3; in the assay filed under Cavia porcellus [3], 28.9 Δcpm x10e-3; in the assay listed under Cavia porcellus [4], 64.2 Δcpm x10e-3; in the assay listed under Cavia porcellus [5], 34.1 Δcpm x10e-3; in the assay filed under Cavia porcellus [6], 13.04 µM; in the assay listed under Cavia porcellus [7] it was 54.9 Δcpm x10e-3. The Activity in the assay filed under Cavia porcellus [8] is 3.85 Δcpm x10e-3. Besides, the IC50 in the assay filed under Cavia porcellus [2] (Cavia porcellus, T-cell) came to 340 µM.
Regarding `OCC1OC(SCCCc2ccccc2)C(O)C(O)C1O` (configuration not stated), the Activity in the assay listed under Cavia porcellus [1] was 72.8 Δcpm x10e-3; in the assay listed under Cavia porcellus [3], 34.2 Δcpm x10e-3; in the assay listed under Cavia porcellus [4] it was 70.3 Δcpm x10e-3; in the assay filed under Cavia porcellus [5], 39.7 Δcpm x10e-3; in the assay filed under Cavia porcellus [6] it was 18.5 Δcpm x 10^-3; in the assay listed under Cavia porcellus [7] it was 59 Δcpm x10e-3. The Activity in the assay listed under Cavia porcellus [8] was 0 Δcpm x10e-3. Moreover, the IC50 in the assay filed under Cavia porcellus [2] (Cavia porcellus, T-cell, 72 h) turned out to be 402 µM.
Regarding `CC1OC(SC/C=C/c2ccccc2)C(O)C(O)C1O` (stereo in doubt; 5), the Activity was 147 Δcpm x10e-3 in the assay listed under Cavia porcellus [1]; 66.6 Δcpm x10e-3 in the assay filed under Cavia porcellus [3]; 144 Δcpm x10e-3 in the assay listed under Cavia porcellus [4]; 109 Δcpm x10e-3 in the assay filed under Cavia porcellus [5]; 31.8 Δcpm x 10^-3 in the assay listed under Cavia porcellus [6]; 130 Δcpm x10e-3 in the assay listed under Cavia porcellus [7]. Also, the Activity in the assay listed under Cavia porcellus [8] is 17.5 Δcpm x10e-3. Besides, 525 µM corresponded to half-maximal inhibition in the assay listed under Cavia porcellus [2] (t-cell) (IC50).

Usually IC50 stands for the concentration needed to halve the response being measured. High values mean weaker potency, low ones greater potency.

For the origin of these results see ChEMBL document CHEMBL1123901, “Inhibition of delayed hypersensitivity reactions by cinnamyl 1-thioglycosides” (J Med Chem, 1987).
